The target of data set [1] is T1, Broad substrate specificity ATP-binding cassette transporter ABCG2 (Homo sapiens, UniProt Q9UNQ0).
T1 sequence (Q9UNQ0 whole entry): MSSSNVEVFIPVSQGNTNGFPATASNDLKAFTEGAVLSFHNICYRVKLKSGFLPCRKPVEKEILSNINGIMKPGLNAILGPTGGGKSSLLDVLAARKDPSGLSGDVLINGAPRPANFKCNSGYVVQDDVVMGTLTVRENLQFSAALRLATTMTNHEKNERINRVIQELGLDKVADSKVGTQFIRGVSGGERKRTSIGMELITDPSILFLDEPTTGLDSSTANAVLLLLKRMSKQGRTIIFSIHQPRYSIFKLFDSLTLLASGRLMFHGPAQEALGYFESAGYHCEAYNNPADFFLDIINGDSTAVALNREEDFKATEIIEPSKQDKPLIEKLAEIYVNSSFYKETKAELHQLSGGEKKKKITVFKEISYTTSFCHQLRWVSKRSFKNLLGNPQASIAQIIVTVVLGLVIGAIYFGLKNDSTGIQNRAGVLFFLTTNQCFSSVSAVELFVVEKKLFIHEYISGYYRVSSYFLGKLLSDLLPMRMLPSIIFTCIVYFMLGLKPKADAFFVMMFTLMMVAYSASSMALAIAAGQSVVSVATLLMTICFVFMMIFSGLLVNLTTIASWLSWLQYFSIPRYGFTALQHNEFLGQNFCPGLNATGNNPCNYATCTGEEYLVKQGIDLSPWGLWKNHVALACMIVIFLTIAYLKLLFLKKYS
In words: Observed permeability in MDCK2 cells expressing human ABCG2 assessed as ABCG2-mediated basolateral to apical transport at 3 uM after 0.5 to 1 hrs by HPLC method. It is filed as ADME, cell-based. The note with it: mdck-ii. The method in brief: (§1)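 Mock (empty pcDNA3.1) or rat Abcg2/human ABCG2-transfected MDCKII, G418-selected, seeded on 3.0-μm Transwell filters at 1.0×10^6 cells/well, grown 4 days to TEER >200 Ω·cm². Single isomer loaded apical or basolateral in serum-free Opti-MEM I with 0.2 μCi/ml [3H]mannitol, 37°C 5% CO2. Receiver sampled at 0.5 and 1 h. Quantified by HPLC-UV 290 nm. Permeability = initial rate/(area × donor concentration). Efflux ratio = B→A rate / A→B rate. n = 3, mean ± S.D.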

Data set [2] concerns the target T2, ABCG2 (Homo sapiens, UniProt Q9UNQ0).
T2 sequence (Q9UNQ0 whole entry): T1 sequence (Q9UNQ0 whole entry)
The data set can be described thus: Asymmetry efflux ratio in MDCK2 cells expressing human ABCG2 assessed as ABCG2-mediated drug transport ratio at 3 uM after 0.5 to 1 hrs by HPLC method. The format is ADME, cell-based. The method in brief:
as §1

The target of data set [3] is T3, ABCG2 (Rattus norvegicus, UniProt Q80W57).
T3 sequence (Q80W57 whole entry): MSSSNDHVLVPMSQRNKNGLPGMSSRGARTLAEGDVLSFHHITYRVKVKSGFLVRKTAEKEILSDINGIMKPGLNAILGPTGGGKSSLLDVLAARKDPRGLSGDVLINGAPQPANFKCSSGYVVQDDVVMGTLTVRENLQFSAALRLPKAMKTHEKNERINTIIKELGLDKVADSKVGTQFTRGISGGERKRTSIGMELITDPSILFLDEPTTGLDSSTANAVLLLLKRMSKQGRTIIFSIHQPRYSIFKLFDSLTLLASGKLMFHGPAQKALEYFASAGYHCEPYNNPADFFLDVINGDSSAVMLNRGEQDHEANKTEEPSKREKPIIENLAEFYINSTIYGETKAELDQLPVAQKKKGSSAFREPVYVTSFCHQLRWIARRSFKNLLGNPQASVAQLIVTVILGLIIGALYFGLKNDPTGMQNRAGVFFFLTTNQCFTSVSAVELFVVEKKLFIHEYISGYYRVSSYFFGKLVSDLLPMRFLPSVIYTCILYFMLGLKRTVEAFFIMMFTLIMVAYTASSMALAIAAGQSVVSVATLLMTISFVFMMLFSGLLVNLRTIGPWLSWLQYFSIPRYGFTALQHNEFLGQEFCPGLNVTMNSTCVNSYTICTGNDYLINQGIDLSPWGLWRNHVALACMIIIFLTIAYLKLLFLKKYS
In words: Asymmetry efflux ratio in MDCK2 cells expressing rat ABCG2 assessed as ABCG2-mediated drug transport ratio at 30 uM after 0.5 to 1 hrs by HPLC method. The format is ADME, cell-based. An outline of the steps: as §1

Data set [4] addresses T4, Broad substrate specificity ATP-binding cassette transporter ABCG2 (Rattus norvegicus, UniProt Q80W57).
T4 sequence (Q80W57 whole entry): T3 sequence (Q80W57 whole entry)
The data set can be described thus: Observed permeability in MDCK2 cells expressing rat ABCG2 assessed as ABCG2-mediated basolateral to apical transport at 50 uM after 0.5 to 1 hrs by HPLC method. Particulars: mdck-ii. It is filed as ADME, cell-based. An outline of the steps:
(§2)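 rAbcg2-transfected MDCKII monolayers seeded at 1.0×10^6 cells/well on 3.0-μm filters, grown 4 days to TEER >200 Ω·cm². Serum-free Opti-MEM I on both sides. Individual PAN isomer plus 0.2 μCi/ml [3H]mannitol loaded basolaterally, 37°C, 5% CO2. Receiver sampled at 0.5 and 1 h, PAN quantified by HPLC-UV 290 nm. P_obs = initial transfer rate/(area × initial donor concentration). Mean ± S.D., n = 3.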

Data set [5] is described as follows: Asymmetry efflux ratio in MDCK2 cells assessed as drug transport ratio at 200 uM after 0.5 to 1 hrs by HPLC method. The format is ADME, cell-based, Canis lupus familiaris, MDCK-II. The note with it: dog, MDCK. An outline of the steps: as §1
The target of data set [6] is T2, ABCG2. The data set can be described thus: Asymmetry efflux ratio in MDCK2 cells expressing human ABCG2 assessed as ABCG2-mediated drug transport ratio at 30 uM after 0.5 to 1 hrs by HPLC method. The format is ADME, cell-based. The method in brief:
as §1

For data set [7], the target named is T4, Broad substrate specificity ATP-binding cassette transporter ABCG2. The data set can be described thus: Observed permeability in MDCK2 cells expressing rat ABCG2 assessed as ABCG2-mediated apical to basolateral transport at 10 uM after 0.5 to 1 hrs by HPLC method. It is filed as ADME, cell-based. The note with it: mdck-ii. The method in brief:
as §1

Data set [8] shares this target. In words: Maximum drug transport rate in MDCK2 cells expressing rat ABCG2 assessed as ABCG2-mediated transport by HPLC method. The format is ADME, cell-based. The note with it: mdck-ii. The method in brief:
(§3)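 Kinetics came from the same Transwell bidirectional flux runs in rat Abcg2- or human ABCG2-MDCKII, with donor 3–200 μM single isomer. Cellular concentrations were predicted from a three-compartment model using PS_D from mock cells and PS_PC from mannitol. Apparent apical efflux permeability was fitted against predicted cellular concentration by saturable kinetics to give K_M and T_max.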

Data set [9] in a line: Observed permeability in MDCK2 cells assessed as apical to basolateral transport at 3 uM after 0.5 to 1 hrs by HPLC method. The format is ADME, cell-based, Canis lupus familiaris. The note with it: dog, mdck-ii. The method in brief:
as §1

In data set [10] the target is T4, Broad substrate specificity ATP-binding cassette transporter ABCG2. In words: Observed permeability in MDCK2 cells expressing rat ABCG2 assessed as ABCG2-mediated basolateral to apical transport at 30 uM after 0.5 to 1 hrs by HPLC method. It is filed as ADME, cell-based. Particulars: mdck-ii. The method in brief:
as §2

In data set [11] the target is T1, Broad substrate specificity ATP-binding cassette transporter ABCG2. The data set can be described thus: Observed permeability in MDCK2 cells expressing human ABCG2 assessed as ABCG2-mediated basolateral to apical transport at 50 uM after 0.5 to 1 hrs by HPLC method. Particulars: mdck-ii. The format is ADME, cell-based. The method in brief:
as §1

The target is the same in data set [12]. In words: Observed permeability in MDCK2 cells expressing human ABCG2 assessed as ABCG2-mediated basolateral to apical transport at 30 uM after 0.5 to 1 hrs by HPLC method. It is filed as ADME, cell-based. Particulars: mdck-ii. An outline of the steps: as §1
Data set [13] deals with T4, Broad substrate specificity ATP-binding cassette transporter ABCG2. In words: Observed permeability in MDCK2 cells expressing rat ABCG2 assessed as ABCG2-mediated basolateral to apical transport at 3 uM after 0.5 to 1 hrs by HPLC method. The format is ADME, cell-based. Particulars: mdck-ii. The method in brief: as §1
Data set [14] addresses T1, Broad substrate specificity ATP-binding cassette transporter ABCG2. The data set can be described thus: Maximum drug transport rate in MDCK2 cells expressing human ABCG2 assessed as ABCG2-mediated transport by HPLC method. The note with it: mdck-ii. It is filed as ADME, cell-based. An outline of the steps: as §3

As usually defined, the efflux ratio is a quotient of directional permeabilities that is used to spot active efflux. With `COc1ccnc(C[S@+]([O-])c2nc3cc(OC(F)F)ccc3[nH]2)c1OC`, the Papp in [1] was 254 uL/hr/cm2; in [4], 137 uL/hr/cm2; in data set [7] it was 30.1 uL/hr/cm2; in [9], 118 uL/hr/cm2; in data set [10], 151 uL/hr/cm2; in [11], 156 uL/hr/cm2. In addition, the Papp stood at 211 uL/hr/cm2 in data set [12] and 253 uL/hr/cm2 in data set [13]. Besides, the efflux ratio at 3 µM at ABCG2 [2] amounted to 15. Further, the results for the efflux ratio at 30 µM at ABCG2 [3] and at ABCG2 [6] were 1.63 and 3.12, respectively. In data set [5], the efflux ratio at 200 µM worked out at 0.99. For the same molecule, the Drug transport stood at 2.49 nmol/hr.cm2 in [8] and 3.29 nmol/hr.cm2 in data set [14].

In the case of `COc1ccnc(C[S@@+]([O-])c2nc3cc(OC(F)F)ccc3[nH]2)c1OC`, the Papp in [1] came out at 258 uL/hr/cm2; in [4] it was 194 uL/hr/cm2; in data set [7], 20.9 uL/hr/cm2; in [9], 116 uL/hr/cm2; in data set [10] it was 206 uL/hr/cm2; in data set [11] it was 195 uL/hr/cm2. In addition, the Papp in [12] is 240 uL/hr/cm2; in [13], 238 uL/hr/cm2. Moreover, the efflux ratio at 3 µM at ABCG2 [2] came out at 8.61. For the same molecule, the efflux ratio at 30 µM was 6.16 at ABCG2 [3] and 5.5 on ABCG2 [6]. Also, in data set [5], the efflux ratio at 200 µM came out at 0.98. Besides, the results for the Drug transport in data set [8] and in data set [14] were 7.86 nmol/hr.cm2 and 10.2 nmol/hr.cm2, respectively.

(Values after ChEMBL document CHEMBL3525931, “Stereoselective interaction of pantoprazole with ABCG2. II. In vitro flux analysis” (Drug Metab Dispos, 2012).)
